INS-1E rescue: preserves ATP levels in cytokine-treated INS-1E cells. INS-1E cytokine-induced death, ATP luminescence, 48 h; normalised: neutral wells 0, positive control 100. protection from cytokine-induced ATP loss, % at 10 µM. 20,000 tested, 0.1% active;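 active means mean replicate protection from cytokine-induced ATP loss at least 50% and at least 75% of replicates each reaching 50%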
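Assay system: INS-1E rat cells / Quantity: 8000 cells per well / Medium: RPMI without phenol red, 5% FBS / Probe or stimulus: three-cytokine cocktail (IFN-γ, TNF-α, IL-1β) / Dosing: one compound concentration, pin transfer / Timing: 48 h co-treatment, 10 min post-lysis read / Technique: CellTiter-Glo luminescence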
A1 apoptosis 2: blocks A1, raising caspase activity. MEF A1-2A-BIM cells, caspase-Glo luminescence, 3 h; percent of clofoctol response, DMSO zero. caspase activation, % (no concentration beside the values). 24,000 tested, under 10 active; in the data active means caspase activation above about 5.9%
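Test system – A1-2A-BIM-expressing MEF cells · Input – 2500 cells/well · Medium – RPMI-1640 growth medium with 10% FBS · Compound dosing – 50 nL pinned compound · Timing – 3 h compound exposure at 37 °C · Technique – Caspase-Glo luminescence (DEVD substrate) · Evaluation – Caspase-3/7 activity from luminescence increase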
T cruzi intra: blocks T. cruzi growth inside host cells; intracellular Trypanosoma cruzi in host cells, plate reader; activity score (inhibition), % at 5.01 µM; 22,000 tested, 4.9% active; in the data active means activity score above about 55%;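 further: parasites and compound incubated about four days before reading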
Of the large screens only hits and unclear results are named; the others gave an inactive call. This is one part of a sample in which hits are shown more often than they occur.

COc1ccc(NC(=O)Nc2cccc3c2O[C@H](CN(C)Cc2ccc(C(=O)Nc4ccccc4N)cc2)[C@@H](C)CN([C@H](C)CO)C3=O)cc1	none (no result: A1 apoptosis 2)
C[C@@H]1CCCCO[C@@H](CN(C)Cc2ccc(C(F)(F)F)cc2)[C@@H](C)CN([C@H](C)CO)C(=O)c2cc(NC(=O)Nc3ccc(C(F)(F)F)cc3)ccc2O1	T cruzi intra 72.3 (no result: A1 apoptosis 2)
C[C@@H]1CCCCO[C@@H](CN(C)Cc2ccc(Cl)c(Cl)c2)[C@@H](C)CN([C@H](C)CO)C(=O)c2cc(NC(=O)Nc3ccccc3)ccc2O1	T cruzi intra 77.9 (no result: A1 apoptosis 2)
COc1ccc(S(=O)(=O)Nc2ccc3c(c2)C(=O)N([C@H](C)CO)C[C@@H](C)[C@H](CN(C)C(=O)NC2CCCCC2)O3)cc1	none (no result: INS-1E rescue)
C[C@@H]1CN([C@@H](C)CO)C(=O)Cc2cc(NC(=O)Cn3cnnn3)ccc2O[C@H]1CN(C)S(C)(=O)=O	none (no result: INS-1E rescue, T cruzi intra)
C[C@H](CO)N1C[C@H](C)[C@@H](CN(C)Cc2ccc3c(c2)OCO3)Oc2ccc(NC(=O)Nc3ccc4c(c3)OCO4)cc2CC1=O	none (no result: INS-1E rescue, T cruzi intra)
C[C@@H]1CCCCO[C@@H](CN(C)S(=O)(=O)c2cccs2)[C@@H](C)CN([C@H](C)CO)C(=O)c2cc(NS(C)(=O)=O)ccc2O1	none
C[C@H]1CN([C@@H](C)CO)C(=O)c2cccc(NC(=O)c3ccncc3)c2O[C@H]1CN(C)Cc1ccncc1	none (no result: A1 apoptosis 2)
CC(C)NC(=O)Nc1cccc2c1O[C@@H](CN(C)C(=O)NC(C)C)[C@H](C)CN([C@H](C)CO)C2=O	none (no result: A1 apoptosis 2)
C[C@@H]1CN([C@H](C)CO)C(=O)c2cc(NS(=O)(=O)c3ccc(Cl)cc3)ccc2O[C@H]1CN(C)Cc1ccccc1	none (no result: A1 apoptosis 2)
C[C@@H]1CN([C@@H](C)CO)C(=O)c2cccc(NC(=O)NC3CCCCC3)c2O[C@@H]1CN(C)Cc1ccc(Oc2ccccc2)cc1	T cruzi intra 64 (no result: A1 apoptosis 2)
C[C@@H]1CN([C@@H](C)CO)C(=O)c2cccc(NC(=O)c3ccncc3)c2O[C@H]1CN(C)Cc1ccc(Cl)c(Cl)c1	T cruzi intra 78
O=C(O)CCCCCCC(=O)N/N=C/c1ccc([N+](=O)[O-])s1	none
COc1ccc(NC(=O)Nc2cccc3c2O[C@H](CN(C)Cc2ccc(C(=O)Nc4ccccc4N)cc2)[C@H](C)CN([C@@H](C)CO)C3=O)cc1	none (no result: A1 apoptosis 2)
COc1ccc(S(=O)(=O)Nc2cccc3c2O[C@H](CN(C)C(=O)Nc2ccc(F)cc2)[C@@H](C)CN([C@H](C)CO)C3=O)cc1	none (no result: A1 apoptosis 2)
Cc1ccsc1/C=N/NC(=O)CCCCCCC(=O)Nc1ccccc1O	none
C[C@H](CO)N1C[C@H](C)[C@H](CN(C)Cc2ccc(Cl)c(Cl)c2)Oc2ccc(NC(=O)Nc3ccc(F)cc3)cc2CC1=O	T cruzi intra inconclusive (no result: A1 apoptosis 2)
CC(C)NC(=O)N(C)C[C@@H]1Oc2c(NC(=O)Nc3ccc(C(F)(F)F)cc3)cccc2C(=O)N([C@H](C)CO)C[C@@H]1C	none (no result: A1 apoptosis 2)
C[C@@H]1CN([C@H](C)CO)C(=O)c2cc(NC(=O)Nc3cccc4ccccc34)ccc2O[C@@H]1CN(C)C(=O)Nc1cccc2ccccc12	none
C[C@@H]1CCCCO[C@@H](CN(C)C(=O)Nc2ccc(C(F)(F)F)cc2)[C@H](C)CN([C@@H](C)CO)C(=O)c2cc(NS(=O)(=O)c3ccc(F)cc3)ccc2O1	none (no result: INS-1E rescue, T cruzi intra)
C[C@H]1CN([C@@H](C)CO)C(=O)Cc2cc(NC(=O)Nc3ccc(F)cc3)ccc2O[C@H]1CN(C)Cc1ccc(Cl)c(Cl)c1	T cruzi intra 64.0
Cc1ccc(S(=O)(=O)Nc2cccc3c2O[C@H](CN(C)Cc2ccc(-c4ccccc4)cc2)[C@@H](C)CN([C@H](C)CO)C3=O)cc1	none (no result: A1 apoptosis 2)
Cc1ccc(S(=O)(=O)Nc2ccc3c(c2)CC(=O)N([C@H](C)CO)C[C@@H](C)[C@@H](CN(C)S(=O)(=O)c2ccc(C)cc2)O3)cc1	T cruzi intra 78 (no result: A1 apoptosis 2)
C[C@H](CO)N1C[C@H](C)[C@H](CN(C)C(=O)Nc2cccc3ccccc23)Oc2c(NC(=O)c3ccncc3)cccc2C1=O	T cruzi intra 70
Cc1ccc(S(=O)(=O)N(C)C[C@H]2Oc3c(NC(=O)C4CCOCC4)cccc3C(=O)N([C@@H](C)CO)C[C@@H]2C)cc1	none
C[C@@H]1CN([C@H](C)CO)C(=O)c2cccc(NS(=O)(=O)c3cccs3)c2O[C@@H]1CN(C)C(=O)Nc1ccc(C(F)(F)F)cc1	T cruzi intra 71
C[C@@H]1CCCCO[C@H](CN(C)Cc2ccc(Cl)c(Cl)c2)[C@@H](C)CN([C@H](C)CO)C(=O)c2cc(NC(=O)Nc3ccccc3)ccc2O1	T cruzi intra 76.4
Cc1noc(C)c1NC(=O)Nc1ccc2c(c1)C(=O)N([C@H](C)CO)C[C@@H](C)[C@H](CN(C)Cc1ccccc1)O2	none (no result: INS-1E rescue, T cruzi intra)
C[C@@H]1CN([C@@H](C)CO)C(=O)c2cccc(NC(=O)Nc3ccc(F)cc3)c2O[C@@H]1CN(C)Cc1ccc(Cl)c(Cl)c1	none
C[C@@H]1CCCCO[C@H](CN(C)C(=O)Nc2ccc(F)cc2)[C@H](C)CN([C@H](C)CO)C(=O)c2cc(NS(=O)(=O)c3ccc(Cl)cc3)ccc2O1	none (no result: INS-1E rescue, T cruzi intra)
C[C@@H]1CCCCO[C@@H](CN(C)CC2CCCCC2)[C@@H](C)CN([C@H](C)CO)C(=O)c2cc(NS(=O)(=O)c3ccc(Cl)cc3)ccc2O1	T cruzi intra 62
Cc1cc(C(=O)Nc2cccc3c2O[C@H](CN(C)CC2CC2)[C@H](C)CN([C@@H](C)CO)C3=O)n(C)n1	T cruzi intra 61
C[C@@H]1CN([C@@H](C)CO)C(=O)Cc2cc(NC(=O)CCCCCC(=O)Nc3ccccc3N)ccc2O[C@H]1CN(C)Cc1ccc(-c2ccccc2)cc1	none (no result: INS-1E rescue, T cruzi intra)
Cc1ccc(S(=O)(=O)N(C)C[C@H]2Oc3ccc(NC(=O)Nc4cccc5ccccc45)cc3CC(=O)N([C@@H](C)CO)C[C@@H]2C)cc1	none (no result: A1 apoptosis 2)
C[C@H](CO)N1C[C@H](C)[C@H](CN(C)Cc2ccc(C(=O)Nc3ccccc3N)cc2)Oc2ccc(NS(=O)(=O)c3ccc(F)cc3)cc2C1=O	T cruzi intra 63
C[C@H]1CCCCO[C@H](CN(C)Cc2ccc(C(F)(F)F)cc2)[C@@H](C)CN([C@@H](C)CO)C(=O)c2cc(NC(=O)Nc3ccc(C(F)(F)F)cc3)ccc2O1	none (no result: INS-1E rescue, T cruzi intra)
COc1ccc(/C=N/NC(=O)c2cccc(C(=O)NO)c2)c(OC)c1	none
Cc1ccc(S(=O)(=O)Nc2ccc3c(c2)CC(=O)N([C@@H](C)CO)C[C@H](C)[C@@H](CN(C)S(=O)(=O)c2ccccc2)O3)cc1	none (no result: A1 apoptosis 2)
C[C@H](CO)N1C[C@H](C)[C@H](CN(C)C(=O)Nc2ccc(F)cc2)Oc2c(NC(=O)c3ccncc3)cccc2C1=O	T cruzi intra 80.5 (no result: A1 apoptosis 2)

Assay outcomes (PubChem)
